# Reference: ChEMBL document CHEMBL2202989, “New adamantane phenylalkylamines with σ-receptor binding affinity and anticancer activity, associated with putative antagonism of neuropathic pain” (J Med Chem, 2012)
# Columns and labels:
# BXPC-3 [1] = test: Antitumor activity against human BxPC3 cells xenografted in SCID mouse assessed as tumor growth inhibition at 10 mg/kg, ip administered 5 times a week for one cycle relative to control; format: functional; conditions: BXPC-3, ip, route intraperitoneal, read-out: TGI
# PC-3 [2] = test: Antitumor activity against human PC3 cells xenografted in SCID mouse assessed as axillary metastasis at 20 mg/kg, ip administered once a week for two cycles measured after 2 cycles relative to control; format: functional; conditions: route intraperitoneal
# Outline: (§1)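 PC3 xenografts were grown in SCID mice (10^6 cells per inoculum), 14 mice (28 tumors) per group, dosed ip from about 100 mm3. The test agent was given in 5% Tween 80; paclitaxel was given in Cremophor diluted in saline, with a vehicle of 1:1 ethanol/Cremophor diluted 1:3 in saline. Volume and %ΔT/ΔC were derived from caliper readings twice weekly. Occurrence of primary tumors and of axillary and bone metastases was scored (n = 7). Two-tailed t test.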
# PC-3 [3] = test: Antitumor activity against human PC3 cells xenografted in SCID mouse assessed as primary tumor occurrence at 20 mg/kg, ip administered once a week for two cycles measured after 2 cycles relative to control; format: functional; conditions: route intraperitoneal; outline: as §1
# PC-3 [4] = test: Antitumor activity against human PC3 cells xenografted in SCID mouse assessed as bone metastasis at 20 mg/kg, ip administered once a week for two cycles measured after 2 cycles relative to control; format: functional; conditions: route intraperitoneal; outline: as §1
# PC-3 [5] = test: Antitumor activity against human PC3 cells xenografted in SCID mouse assessed as tumor growth inhibition at 20 mg/kg, ip administered once a week for two cycles measured after 2 cycles relative to control; format: functional; conditions: PC-3, ip, route intraperitoneal, read-out: TGI; outline: as §1
# DU-145 [6] = test: Antitumor activity against human DU145 cells xenografted in SCID mouse assessed as tumor growth inhibition at 20 mg/kg, ip administered once a week for two cycles measured after 2 cycles relative to control; format: functional; conditions: DU-145, ip, route intraperitoneal, read-out: TGI
# Outline: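 DU145 xenografts were grown in SCID mice from 10^6-cell inocula, with at least 30 animals in total. Treatment started ip at a mean tumor volume of about 100 mm3. The test agent was given in 5% Tween 80; paclitaxel was dissolved in Cremophor and diluted in saline. Caliper volumes were taken twice weekly and %ΔT/ΔC calculated; two-tailed t test.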
# PC-3 [7] = test: Growth inhibition of human PC3 cells after 48 hrs by SRB assay; format: functional; conditions: PC-3, 48 h
# Outline: (§2)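 Cells grown in RPMI 1640 with 5% heat-inactivated FCS, 2 mM L-glutamine and antibiotics, 37 °C, 5% CO2. Seeded at 3500–30000 cells/well and left 24 h before dosing. DMSO solutions added at 10-fold dilutions from 100 to 0.01 μM for 48 h. Cells TCA-fixed and SRB-stained, absorbance read at 540 nm; GI50 derived against the time-zero plate.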
# BXPC-3 [8] = test: Antitumor activity against human BxPC3 cells xenografted in SCID mouse assessed as tumor growth inhibition at 17 mg/kg, ip administered twice a week for three cycles measured after 3 cycles relative to control; format: functional; conditions: BXPC-3, ip, route intraperitoneal, read-out: TGI
# Outline: (§3)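 SCID mice bearing BxPC3 pancreatic xenografts, 10 mice per group (20 tumors). Drug dissolved in water for injection, given ip twice a week for three cycles. Controls were untreated and 5% Tween 80 vehicle. Tumor volume measured by caliper twice weekly; reduction reported on termination day. Two-tailed Student's t test.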
# HCT-116 = test: Growth inhibition of human HCT116 cells after 48 hrs by SRB assay; format: functional; conditions: HCT-116, 48 h; outline: as §2
# MIA PaCa-2 = test: Growth inhibition of human MIAPaCa2 cells after 48 hrs by SRB assay; format: functional; conditions: MIA PaCa-2, 48 h; outline: as §2
# BXPC-3 [9] = test: Growth inhibition of human BxPC3 cells after 48 hrs by SRB assay; format: functional; conditions: BXPC-3, 48 h; outline: as §2
# OVCAR-5 = test: Growth inhibition of human OVCAR5 cells after 48 hrs by SRB assay; format: functional; conditions: OVCAR-5, 48 h; outline: as §2
# IGROV-1 = test: Growth inhibition of human IGROV1 cells after 48 hrs by SRB assay; format: functional; conditions: IGROV-1, 48 h; outline: as §2
# MCF7 = test: Growth inhibition of human MCF7 cells after 48 hrs by SRB assay; format: functional; conditions: MCF7, 48 h; outline: as §2
# HCT-15 = test: Growth inhibition of human HCT15 cells after 48 hrs by SRB assay; format: functional; conditions: HCT-15, 48 h; outline: as §2
# [10] = Growth inhibition of human HUVEC cells after 48 hrs by SRB assay; format: cell-based; conditions: HUVEC cells; outline: as §2
# NHDF = test: (§4) Growth inhibition of human NHDF cells after 48 hrs by SRB assay; format: cell-based; conditions: nhdf, 48 h; outline: as §2
# [11] = as §4; format: cell-based; conditions: NHDF cells; outline: as §2
# HL-60(TB) = test: Growth inhibition of human HL-60(TB) cells after 48 hrs by SRB assay; format: functional; conditions: HL-60, 48 h
# Outline: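 Cells kept in RPMI 1640 with 5% FCS at 37 °C, 5% CO2, and seeded 24 h before dosing. Compound given from DMSO at 10-fold dilutions, 100 to 0.01 μM, for 48 h. Cells fixed with TCA, stained with SRB, absorbance read at 540 nm. GI50 taken from a time-zero plate.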
# [12] = Growth inhibition of human MSC cells after 48 hrs by SRB assay; format: cell-based; outline: as §2
# DU-145 [13] = test: Growth inhibition of human DU145 cells after 48 hrs by SRB assay; format: functional; conditions: DU-145, 48 h; outline: as §2
# U-251 = test: Growth inhibition of human U251 cells after 48 hrs by SRB assay; format: functional; conditions: U-251, 48 h; outline: as §2
# SK-HEP1 = test: Growth inhibition of human SKHEP1 cells after 48 hrs by SRB assay; format: functional; conditions: SK-HEP1, 48 h; outline: as §2
# BXPC-3 [14] = test: Antitumor activity against human BxPC3 cells xenografted in SCID mouse assessed as tumor growth inhibition at 35 mg/kg, ip administered twice a week for three cycles measured after 3 cycles relative to control; format: functional; conditions: BXPC-3, ip, route intraperitoneal, read-out: TGI; outline: as §3
# [15] = read-out: LC50 (the source's name)
smiles,measurement,setting,value
Nc1ccn([C@@H]2O[C@H](CO)[C@@H](O)[C@@H]2O)c(=O)n1 [CYTARABINE],inhibition in vivo at 10 mg/kg,BXPC-3 [1],23.8%
CC(=O)O[C@H]1C(=O)[C@@]2(C)[C@H]([C@H](OC(=O)c3ccccc3)[C@]3(O)C[C@H](OC(=O)[C@H](O)[C@@H](NC(=O)c4ccccc4)c4ccccc4)C(C)=C1C3(C)C)[C@]1(OC(C)=O)CO[C@@H]1C[C@@H]2O [PACLITAXEL],Activity,PC-3 [2],14%
same,Activity,PC-3 [3],100%
same,Activity,PC-3 [4],86%
same,inhibition in vivo at 20 mg/kg,PC-3 [5],79.1%
same,inhibition in vivo at 20 mg/kg,DU-145 [6],26.6%
O=c1[nH]cc(F)c(=O)[nH]1 [FLUOROURACIL],GI50,PC-3 [7],10.5 µM
same,TGI,PC-3 [7],100 µM
same,CC50,PC-3 [7]; [15],100 nM
same,inhibition in vivo at 17 mg/kg,BXPC-3 [8],23.7%
same,GI50,HCT-116,8.8 µM
same,TGI,HCT-116,100 µM
same,CC50,HCT-116; [15],100 nM
same,GI50,MIA PaCa-2,30.6 µM
same,TGI,MIA PaCa-2,100 µM
same,CC50,MIA PaCa-2; [15],100 nM
same,GI50,BXPC-3 [9],2900 nM
same,TGI,BXPC-3 [9],8.4 µM
same,GI50,OVCAR-5,26.4 µM
same,TGI,OVCAR-5,100 µM
same,CC50,OVCAR-5; [15],100 nM
same,GI50,IGROV-1,8.12 µM
same,TGI,IGROV-1,100 µM
same,CC50,IGROV-1; [15],100 nM
same,GI50,MCF7,14.5 µM
same,TGI,MCF7,100 µM
same,CC50,MCF7; [15],100 nM
same,GI50,HCT-15,21.1 µM
same,TGI,HCT-15,100 µM
same,CC50,HCT-15; [15],100 nM
same,GI50 at 48 h,[10],3.6 µM
same,TGI,NHDF,100 µM
same,GI50 at 48 h,[11],62 µM
same,GI50,HL-60(TB),100 nM
same,TGI,HL-60(TB),100 nM
same,CC50,HL-60(TB); [15],100 nM
same,TGI,[12],1 µM
same,GI50,DU-145 [13],20 µM
same,TGI,DU-145 [13],100 µM
same,CC50,DU-145 [13]; [15],100 nM
same,GI50,U-251,69.6 µM
same,TGI,U-251,100 µM
same,CC50,U-251; [15],100 nM
same,GI50,SK-HEP1,7.6 µM
same,TGI,SK-HEP1,100 µM
same,CC50,SK-HEP1; [15],100 nM
same,inhibition in vivo at 35 mg/kg,BXPC-3 [14],36.7%
